The source of these data is ChEMBL document CHEMBL3259647, “Design, synthesis, and biological evaluation of potent dual agonists of nuclear and membrane bile acid receptors” (J Med Chem, 2014).

What is called EC50 is the concentration that produces a half-maximal response.

In one assay the test system is HEK-293T. Put plainly: Induction of cAMP production in GP-BAR1-deficient HEK293T cells at 10 uM by cAMP responsive element containing luciferase reporter gene assay. It counts as functional, cell-based. The settings on record: Homo sapiens. In a few lines: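 Control transfection of HEK-293T with only the pGL4.29 CRE-luciferase and pGL4.70 Renilla vectors, without GP-BAR1. 24 h after transfection, cells exposed 18 h to 10 μM compound. Luciferase normalized to Renilla.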
(Changes in cAMP serve as a functional read-out for many G protein-coupled receptors.)

Assay [1] concerns the target T1, G-protein coupled bile acid receptor 1 (Homo sapiens) (UniProt Q8TDU6).
T1 sequence (whole entry): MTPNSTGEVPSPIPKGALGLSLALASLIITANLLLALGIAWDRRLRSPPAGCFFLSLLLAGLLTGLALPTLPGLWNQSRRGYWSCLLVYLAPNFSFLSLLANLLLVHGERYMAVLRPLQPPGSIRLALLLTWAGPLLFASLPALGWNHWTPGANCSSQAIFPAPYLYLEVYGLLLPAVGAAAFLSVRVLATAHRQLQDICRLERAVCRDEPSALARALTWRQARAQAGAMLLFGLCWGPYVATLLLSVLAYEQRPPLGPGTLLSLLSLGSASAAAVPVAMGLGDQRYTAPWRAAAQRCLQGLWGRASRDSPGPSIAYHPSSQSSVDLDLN
The assay is described as follows: Transactivation of human GP-BAR1 transfected in HEK293T cells assessed as induction of intracellular cAMP production at 10 uM after 18 hrs by cAMP responsive element containing luciferase reporter gene assay. Type of assay: functional, cell-based. The settings on record: HEK-293T. Put shortly: (§1)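 HEK-293T co-transfected with human GP-BAR1 and a CRE-driven luciferase reporter. Stimulated 24 h post-transfection for 18 h at 10 μM. TLCA 10 μM as receptor-dependent reference; forskolin 10 μM as receptor-independent cAMP control. Luciferase normalized to Renilla; mean ± standard error.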

Assay [2] deals with T2, Bile acid receptor (Homo sapiens) (UniProt Q96RI1).
T2 sequence (whole entry): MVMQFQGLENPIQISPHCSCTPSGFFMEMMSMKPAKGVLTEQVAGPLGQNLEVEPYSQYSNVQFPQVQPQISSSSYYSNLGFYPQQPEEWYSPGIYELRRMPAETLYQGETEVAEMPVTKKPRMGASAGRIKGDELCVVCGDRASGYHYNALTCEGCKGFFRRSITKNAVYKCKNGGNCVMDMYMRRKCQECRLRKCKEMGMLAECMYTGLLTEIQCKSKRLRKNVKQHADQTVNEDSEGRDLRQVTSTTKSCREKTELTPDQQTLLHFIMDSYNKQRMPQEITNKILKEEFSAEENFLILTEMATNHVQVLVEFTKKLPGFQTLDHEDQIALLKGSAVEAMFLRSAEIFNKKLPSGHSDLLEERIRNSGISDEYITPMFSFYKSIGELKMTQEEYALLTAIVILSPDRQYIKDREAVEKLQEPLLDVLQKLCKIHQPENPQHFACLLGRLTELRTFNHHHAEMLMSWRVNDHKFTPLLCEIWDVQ
The assay is described as follows: Transactivation of human FXR transfected in human HepG2 cells at 10 uM by beta-galactosidase reporter gene assay. Type of assay: cell-based. Put shortly:
(§2)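 HepG2 cells were grown at 37 °C in MEM with Earle's salts and 10% FBS, then plated at 5 × 10⁴ cells/well. They were transfected with pSG5-FXR, pSG5-RXR, pCMV-β-gal and the IR1 reporter p(hsp27)-TK-LUC, and stimulated 18 h starting 24 h post-transfection. Lines 2 and 3 give the test levels. CDCA 10 μM was the positive control. Luciferase was normalized to β-galactosidase.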
For orientation: Reporter assays use an easily measured gene product as a stand-in for the process of interest.

Assay [3] addresses T3, G-protein coupled bile acid receptor 1 (Mus musculus) (UniProt Q80SS6).
T3 sequence (whole entry): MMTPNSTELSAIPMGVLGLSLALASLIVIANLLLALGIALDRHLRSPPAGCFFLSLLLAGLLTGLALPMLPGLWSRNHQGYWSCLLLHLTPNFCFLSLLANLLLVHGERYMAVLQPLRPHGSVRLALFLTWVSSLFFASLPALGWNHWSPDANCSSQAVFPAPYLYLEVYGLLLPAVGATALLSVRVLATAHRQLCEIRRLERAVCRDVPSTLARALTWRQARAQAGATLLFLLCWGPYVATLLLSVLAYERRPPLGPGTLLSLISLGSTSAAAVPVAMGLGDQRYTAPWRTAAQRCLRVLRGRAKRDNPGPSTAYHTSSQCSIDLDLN
The assay is described as follows: Agonist activity at GP-BAR1 in mouse GLUTag cells assessed as increase in intracellular cAMP level. Type of assay: functional, cell-based. Put shortly: (§3)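 GLUTag enteroendocrine cells measuring intracellular cAMP generation and GLP-1 released into supernatant. Values are the mean ± SE of four to five experiments; significance is versus untreated cells.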

Assay [4] has as its target T3, G-protein coupled bile acid receptor 1 (Mus musculus). Put plainly: Agonist activity at GP-BAR1 in mouse GLUTag cells assessed as increase in GLP-1 release. It counts as cell-based. Put shortly: as §3
In assay [5] the target is T4, G-protein coupled bile acid receptor 1 (Homo sapiens, UniProt Q8TDU6).
T4 sequence (Q8TDU6 whole entry): T1 sequence (whole entry)
The assay is described as follows: Transactivation of human GP-BAR1 transfected in HEK293T cells assessed as induction of intracellular cAMP production after 18 hrs by cAMP responsive element containing luciferase reporter gene assay. It counts as functional, cell-based, HEK-293T. Put shortly:
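Concentration–response in GP-BAR1/CRE-luciferase transfected HEK-293T: 0.1, 1 and 10 μM for 18 h, with TLCA 10 μM positive control. Renilla-normalized luciferase used to calculate EC50.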

The next assay concerns the target T5, Bile acid receptor (Homo sapiens, UniProt Q96RI1).
T5 sequence (Q96RI1 whole entry): T2 sequence (whole entry)
Put plainly: Transactivation of human FXR transfected in human HepG2 cells by beta-galactosidase reporter gene assay. It counts as cell-based. In a few lines: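 FXR/RXR/β-gal/IR1-luciferase transfected HepG2 cells treated with 0.01, 0.1, 1 and 10 μM; CDCA 10 μM positive control. β-gal-normalized luciferase used to calculate EC50.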

For another assay, the system named is Hepatocyte. The assay is described as follows: Upregulation of BESP mRNA expression in mouse primary hepatocytes isolated from FXR deficient mouse. It counts as functional, cell-based. In a few lines: (§4)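 Hepatocytes from wild-type or FXR−/− mice were analysed by real-time PCR for BSEP mRNA, as a measure of FXR-dependent target gene induction. Data are the mean SE of four experiments.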

Assay [6] concerns the target T2, Bile acid receptor (Homo sapiens). Put plainly: Transactivation of human FXR transfected in human HepG2 cells at 10 uM by beta-galactosidase reporter gene assay relative to CDCA. Conditions: in the assay text read “luciferase reporter gene assay” for “beta-galactosidase reporter gene assay”. It counts as cell-based. In a few lines: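 HepG2 cells transfected with human FXR, RXR, β-gal and hsp27 IR1-luciferase reporter. 24 h post-transfection, stimulated 18 h at 10 μM, with CDCA 10 μM as positive control. Luciferase RLU divided by β-galactosidase activity; mean ± standard error.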

Assay [7] has as its target T1, G-protein coupled bile acid receptor 1 (Homo sapiens). The assay is described as follows: Transactivation of human GP-BAR1 transfected in HEK293T cells assessed as induction of intracellular cAMP production at 10 uM after 18 hrs by luciferase reporter gene assay relative to TLCA. It counts as functional, cell-based. Conditions: HEK-293T. Put shortly: as §1
Assay [8] addresses T6, Bile acid receptor (Mus musculus) (UniProt Q60641).
T6 sequence (whole entry): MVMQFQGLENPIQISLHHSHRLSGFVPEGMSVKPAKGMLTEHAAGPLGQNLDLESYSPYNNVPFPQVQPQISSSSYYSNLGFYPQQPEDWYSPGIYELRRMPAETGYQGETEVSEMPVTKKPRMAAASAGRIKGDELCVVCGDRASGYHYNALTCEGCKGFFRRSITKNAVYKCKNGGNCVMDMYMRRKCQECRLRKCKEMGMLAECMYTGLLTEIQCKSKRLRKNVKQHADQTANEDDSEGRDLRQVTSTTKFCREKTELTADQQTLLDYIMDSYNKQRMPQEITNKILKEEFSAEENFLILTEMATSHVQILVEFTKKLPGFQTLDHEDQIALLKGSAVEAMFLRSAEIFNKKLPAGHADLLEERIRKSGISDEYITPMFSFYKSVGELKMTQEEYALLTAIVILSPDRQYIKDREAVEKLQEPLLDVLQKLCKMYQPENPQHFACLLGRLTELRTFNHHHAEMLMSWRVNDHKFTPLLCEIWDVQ
The assay is described as follows: Agonist activity at FXR in mouse primary hepatocytes assessed as upregulation of BESP mRNA expression. It counts as cell-based. Conditions: Hepatocyte. In a few lines: as §4

For assay [9], the target named is T2, Bile acid receptor (Homo sapiens). The assay is described as follows: Transactivation of human FXR transfected in human HepG2 cells at 1 to 10 uM by beta-galactosidase reporter gene assay. Type of assay: cell-based. In a few lines:
as §2

Activity calls are given as the source filed them. The calls are words filed in the database; no cut-off is given here.

With `C[C@H](CCCCCOS(=O)(=O)O)[C@H]1CC[C@H]2[C@@H]3[C@H](O)C[C@@H]4C[C@H](O)CC[C@]4(C)[C@H]3CC[C@]12C`, the outcome with HEK-293T was inactive. Further, the outcome in assay [1] and in assay [2] was Active.

For `C[C@H](CCC(=O)NCCOS(=O)(=O)O)[C@H]1CC[C@H]2[C@@H]3CC[C@@H]4C[C@H](O)CC[C@]4(C)[C@H]3CC[C@]12C`, the result in assay [1], in assay [3] and in [4] was Active.

As to `CC[C@H]1[C@@H](O)[C@@H]2[C@H](CC[C@]3(C)[C@@H]([C@H](C)CCCOS(=O)(=O)O)CC[C@@H]23)[C@@]2(C)CC[C@@H](O)C[C@@H]12`, the EC50 in [5] is 200 nM; on Bile acid receptor, 1000 nM. Moreover, the result in the assay on HEK-293T and in the assay on Hepatocyte was inactive. The Efficacy was 852% in assay [6] and 112% in assay [7]. Moreover, the result in assay [8], in assay [3] and in [4] was Active.

Turning to `CC[C@H]1[C@@H](O)[C@@H]2[C@H](CC[C@]3(C)[C@@H]([C@H](C)CCC(=O)O)CC[C@@H]23)[C@@]2(C)CC[C@@H](O)C[C@@H]12`, the outcome with HEK-293T and in the assay with Hepatocyte was inactive. The outcome in [8], in [2], in assay [3] and in assay [4] was Active.

Regarding `CC[C@H]1[C@@H](O)[C@@H]2[C@H](CC[C@]3(C)[C@@H]([C@H](C)CCOS(=O)(=O)O)CC[C@@H]23)[C@@]2(C)CC[C@@H](O)C[C@@H]12`, in the assay with HEK-293T, the outcome was inactive. In assay [9], the result was Active.
